Experimental findings from ChEMBL document CHEMBL3091449, “Synthesis and antimicrobial profile of N-substituted imidazolium oximes and their monoquaternary salts against multidrug resistant bacteria” (2013) are described below.

SMILES strings stand for the structures. Converted amounts (≈) assume the structure as drawn. Bounds are passed on as bounds.

What all share (format): functional
Test [1] relates to Enterobacter cloacae. The experiment in a line: Antibacterial activity against TEM-1/CTX-M-15 expressing Enterobacter cloacae isolate 62 after 18 to 24 hrs by two-fold broth microdilution assay.
Test [2] relates to Aeromonas hydrophila. As to the kind of experiment: Antibacterial activity against Aeromonas hydrophila FNSST 014 after 18 to 24 hrs by two-fold broth microdilution assay. The essentials: (§1)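 CLSI two-fold broth microdilution was used. Compounds were dissolved in DMSO, brought to 10 mg/mL in medium, then serially diluted in Mueller Hinton broth over 400–0.09 µg/mL. Overnight MHB cultures were diluted to 10^6 CFU/mL, and 10 µL was added per well. Plates were incubated 18–24 h at 37 °C, then 0.2 mg/mL INT was added for 30 min at 37 °C. MIC was the lowest concentration with no visible growth or pink colour, triplicate.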

For test [3], the system named is Klebsiella pneumoniae. The experiment in a line: Antibacterial activity against Klebsiella pneumoniae FNSST 011 assessed as diameter of zone of inhibition at 30 ug/disc after 24 hrs by disc diffusion method. The following applies: FNSST 011, 24 h, read-out: DIZ. Summed up: (§2)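 Ampicillin 30 µg discs were the positive control on Mueller Hinton agar. The agar was spread with 100 µL of a 10^6 cfu/mL overnight TSB culture grown at 37 °C. Plates were incubated 24 h at 37 °C, and zone diameter was read including the 6 mm disc, in triplicate, mean ± SE.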

Test [4] relates to Clostridium perfringens. The experiment in a line: Antibacterial activity against Clostridium perfringens FNSST 4999 after 18 to 24 hrs by two-fold broth microdilution assay. Summed up:
(§3)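 CLSI two-fold broth microdilution. Compounds dissolved in DMSO, 10 mg/mL stock, serially diluted to 400–0.09 µg/mL in Mueller Hinton broth. Wells inoculated with 10^6 CFU/mL bacteria and incubated 18–24 h at 37 °C. 0.2 mg/mL INT added for 30 min. MIC taken as the lowest concentration with no visible growth or pink colour. Triplicate.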

Test [5] relates to Bacillus cereus. The experiment in a line: Antibacterial activity against Bacillus cereus ATCC 11778 after 18 to 24 hrs by two-fold broth microdilution assay. The essentials: as §1
In test [6] the test system is Aeromonas hydrophila. The experiment in a line: Antibacterial activity against Aeromonas hydrophila FNSST 014 assessed as diameter of zone of inhibition at 30 ug/disc after 24 hrs by disc diffusion method. Conditions: FNSST 014, 24 h, read-out: DIZ. Summed up: as §2
The test system of test [7] is Klebsiella pneumoniae. As to the kind of experiment: Antibacterial activity against Klebsiella pneumoniae FNSST 011 after 18 to 24 hrs by two-fold broth microdilution assay. The essentials:
as §1

Test [8] deals with Aeromonas caviae. The experiment in a line: Antibacterial activity against TEM-1/CTX-M-15 expressing Aeromonas caviae isolate 260 after 18 to 24 hrs by two-fold broth microdilution assay. Summed up: as §1
Test [9] deals with Enterococcus faecalis. As to the kind of experiment: Antibacterial activity against Enterococcus faecalis ATCC 29212 assessed as diameter of zone of inhibition at 30 ug/disc after 24 hrs by disc diffusion method. The following applies: ATCC 29212, 24 h, read-out: DIZ. The essentials:
as §2

Test [10] relates to Clostridium perfringens. As to the kind of experiment: Antibacterial activity against Clostridium perfringens FNSST 4999 assessed as diameter of zone of inhibition at 30 ug/disc after 24 hrs by disc diffusion method. Conditions: FNSST 4999, 24 h, read-out: DIZ. The essentials: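 Ampicillin 30 µg disc run as positive control in CLSI disc diffusion. 100 µL of 10^6 cfu/mL bacteria spread on Mueller Hinton agar, incubated 24 h at 37 °C. Zone diameter measured in mm including the disc, triplicate, mean ± SE.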

Test [11] relates to Escherichia coli. As to the kind of experiment: Antibacterial activity against […] expressing Escherichia coli isolate 4024 after 18 to 24 hrs by two-fold broth microdilution assay. Summed up:
as §3

For the next test, the system named is Kluyvera intermedia. As to the kind of experiment: Antibacterial activity against TEM-1/SHV-12/[…] expressing Enterobacter intermedius isolate 243 after 18 to 24 hrs by two-fold broth microdilution assay. Summed up: as §1
For the next test, the system named is Acinetobacter baumannii. As to the kind of experiment: Antibacterial activity against SIM-1 expressing Acinetobacter baumannii isolate 170 after 18 to 24 hrs by two-fold broth microdilution assay. Summed up:
as §3

The test system of test [12] is Staphylococcus aureus. As to the kind of experiment: Antibacterial activity against Staphylococcus aureus ATCC 25923 assessed as diameter of zone of inhibition at 30 ug/disc after 24 hrs by disc diffusion method. The following applies: ATCC 25923, 24 h, read-out: DIZ. The essentials:
as §2

The test system of test [13] is Aeromonas caviae. As to the kind of experiment: Antibacterial activity against […] expressing Aeromonas caviae isolate 258 after 18 to 24 hrs by two-fold broth microdilution assay. The essentials:
as §1

Test [14] has as its system Enterobacter cloacae. As to the kind of experiment: Antibacterial activity against TEM-1/SHV-12 expressing Enterobacter cloacae isolate 306 after 18 to 24 hrs by two-fold broth microdilution assay.
In test [15] the test system is Staphylococcus aureus. The experiment in a line: Antibacterial activity against Staphylococcus aureus ATCC 25923 after 18 to 24 hrs by two-fold broth microdilution assay. The essentials:
as §1

For test [16], the system named is Klebsiella pneumoniae. As to the kind of experiment: Antibacterial activity against TEM-1/SHV-12 expressing Klebsiella pneumoniae isolate 303 after 18 to 24 hrs by two-fold broth microdilution assay. Summed up:
as §1

Test [17] deals with Aeromonas hydrophila. As to the kind of experiment: Antibacterial activity against TEM-1/SHV-12 expressing Aeromonas hydrophila isolate 268 after 18 to 24 hrs by two-fold broth microdilution assay. Summed up:
as §1

For test [18], the system named is Escherichia coli. The experiment in a line: Antibacterial activity against TEM-1/SHV-12 expressing Escherichia coli isolate 237 after 18 to 24 hrs by two-fold broth microdilution assay. The essentials:
as §3

The test system of test [19] is Escherichia coli. The experiment in a line: Antibacterial activity against Escherichia coli FNSST 982 assessed as diameter of zone of inhibition at 30 ug/disc after 24 hrs by disc diffusion method. The following applies: FNSST 982, 24 h, read-out: DIZ. The essentials: as §2
The subject of test [20] is Enterobacter cloacae. The experiment in a line: Antibacterial activity against CTX-15 expressing Enterobacter cloacae isolate 51 after 18 to 24 hrs by two-fold broth microdilution assay.
Test [21] relates to Bacillus cereus. As to the kind of experiment: Antibacterial activity against Bacillus cereus ATCC 11778 assessed as diameter of zone of inhibition at 30 ug/disc after 24 hrs by disc diffusion method. Conditions: ATCC 11778, 24 h, read-out: DIZ. The essentials:
as §2

The test system of test [22] is Enterococcus faecalis. As to the kind of experiment: Antibacterial activity against Enterococcus faecalis ATCC 29212 after 18 to 24 hrs by two-fold broth microdilution assay. The essentials: as §1
For test [23], the system named is Pseudomonas aeruginosa. The experiment in a line: Antibacterial activity against GIM-1 expressing Pseudomonas aeruginosa isolate 197 after 18 to 24 hrs by two-fold broth microdilution assay. The essentials:
as §1

For test [24], the system named is Pseudomonas aeruginosa. The experiment in a line: Antibacterial activity against Pseudomonas aeruginosa FNSST 982 assessed as diameter of zone of inhibition at 30 ug/disc after 24 hrs by disc diffusion method. The following applies: FNSST 982, 24 h, read-out: DIZ. The essentials:
as §2

For test [25], the system named is Escherichia coli. The experiment in a line: Antibacterial activity against […] expressing Escherichia coli isolate 235 after 18 to 24 hrs by two-fold broth microdilution assay. The essentials: as §3
The test system of test [26] is Escherichia coli. The experiment in a line: Antibacterial activity against Escherichia coli FNSST 982 after 18 to 24 hrs by two-fold broth microdilution assay. Summed up: as §1
The test system of test [27] is Pseudomonas aeruginosa. The experiment in a line: Antibacterial activity against Pseudomonas aeruginosa FNSST 982 after 18 to 24 hrs by two-fold broth microdilution assay. The essentials: as §1
Test [28] has as its system Stenotrophomonas maltophilia. The experiment in a line: Antibacterial activity against […] expressing Stenotrophomonas maltophilia isolate 125 after 18 to 24 hrs by two-fold broth microdilution assay. Summed up:
as §1

For a further test, the system named is Candida albicans. The experiment in a line: Antifungal activity against Candida albicans ATCC 10231 assessed as diameter of zone of inhibition at 10 ug/disc after 48 hrs by disc diffusion method. The following applies: ATCC 10231, 48 h, read-out: DIZ. Summed up: (§4)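 The positive control was amphotericin B 10 µg discs on Sabouraud dextrose agar spread with 100 µL of a 10^4 cfu/mL fungal suspension. Plates were kept at 30 °C for 48 h (yeast) or 72 h (molds). Inhibition zone was measured including the 6 mm disc, in triplicate, mean ± SE.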

A further test has as its system Talaromyces funiculosus. As to the kind of experiment: Antifungal activity against Penicillium funiculosum FNSST 3724 assessed as diameter of zone of inhibition at 10 ug/disc after 72 hrs by disc diffusion method. Conditions: FNSST 3724, 72 h, read-out: DIZ. The essentials: as §4
A further test deals with Aspergillus fumigatus. As to the kind of experiment: Antifungal activity against Aspergillus fumigatus FNSST 3833 assessed as diameter of zone of inhibition at 10 ug/disc after 72 hrs by disc diffusion method. Conditions: FNSST 3833, 72 h, read-out: DIZ. The essentials:
as §4

`CO/N=C(\C(=O)N[C@@H]1C(=O)N2C(C(=O)O)=C(COC(C)=O)CS[C@H]12)c1csc(N)n1` [CEFOTAXIME]: the MIC against Enterobacter cloacae [1] was above 256 µg/mL; in the test with Aeromonas hydrophila [2], 8 µg/mL (≈ 17.6 µM); against Clostridium perfringens [4], 0.1 µg/mL (≈ 0.22 µM); against Bacillus cereus [5], 0.25 µg/mL (≈ 0.549 µM); in the test with Klebsiella pneumoniae [7] it was 0.5 µg/mL (≈ 1.1 µM); against Aeromonas caviae [8] it was 256 µg/mL (≈ 562 µM). Besides, the MIC in the test on Escherichia coli [11] is 256 µg/mL (≈ 562 µM); against Kluyvera intermedia it was 8 µg/mL (≈ 17.6 µM); in the test with Acinetobacter baumannii, above 256 µg/mL; with Aeromonas caviae [13], 258 µg/mL (≈ 566 µM); against Enterobacter cloacae [14], above 128 µg/mL; against Staphylococcus aureus [15] it was 0.5 µg/mL (≈ 1.1 µM). Besides, the MIC in the test with Klebsiella pneumoniae [16] is 64 µg/mL (≈ 141 µM); against Aeromonas hydrophila [17] it was 256 µg/mL (≈ 562 µM); against Escherichia coli [18], above 256 µg/mL; in the test on Enterobacter cloacae [20], 32 µg/mL (≈ 70.3 µM); in the test on Enterococcus faecalis [22], 0.5 µg/mL (≈ 1.1 µM); with Pseudomonas aeruginosa [23], 256 µg/mL (≈ 562 µM). The MIC in the test on Escherichia coli [25] is above 256 µg/mL; with Escherichia coli [26] it was 0.5 µg/mL (≈ 1.1 µM); against Pseudomonas aeruginosa [27], 16 µg/mL (≈ 35.1 µM); in test [28] it was 32 µg/mL (≈ 70.3 µM). Further, the zone of inhibition at 30 µg/disc is 21.4 mm with Klebsiella pneumoniae [3]; 14.7 mm with Aeromonas hydrophila [6]; 23.5 mm in the test on Enterococcus faecalis [9]; 28.5 mm with Clostridium perfringens [10]; 21.7 mm in the test on Staphylococcus aureus [12]; 22.8 mm in the test on Escherichia coli [19]. Besides, the zone of inhibition at 30 µg/disc is 26.8 mm in the test on Bacillus cereus [21] and 10.4 mm in the test on Pseudomonas aeruginosa [24].
As to `C[C@@H]1[C@H](O)[C@@H](C)/C=C/C=C/C=C/C=C/C=C/C=C/C=C/[C@H](O[C@@H]2O[C@H](C)[C@@H](O)[C@H](N)[C@@H]2O)C[C@@H]2O[C@](O)(C[C@@H](O)C[C@@H](O)[C@H](O)CC[C@@H](O)C[C@@H](O)CC(=O)O[C@H]1C)C[C@H](O)[C@H]2C(=O)O` [AMPHOTERICIN B], the zone of inhibition at 10 µg/disc was found to be 21.6 mm with Candida albicans, 18.3 mm in the test on Talaromyces funiculosus and 19.2 mm in the test on Aspergillus fumigatus.
